Assay results from different studies.

SMILES | test system | setting | endpoint | value
CN[C@H](CC(C)C)C(=O)N[C@H]1C(=O)N[C@@H](CC(N)=O)C(=O)N[C@H]2C(=O)NC3C(=O)N[C@H](C(=O)N[C@H](C(=O)NCCC[N+](C)(C)C)c4cc(O)cc(O)c4-c4cc3ccc4O)[C@H](O)c3ccc(c(Cl)c3)Oc3cc2cc(c3OC2OC(CO)C(O)[C@H](O)[C@@H]2O[C@H]2CC(C)(NCc3ccc(-c4ccc(Cl)cc4)cc3)[C@H](O)[C@H](C)O2)Oc2ccc(cc2Cl)[C@H]1O (some centres unmarked) | mouse, plasma | intravenous, 10 mg/kg | AUC | 81100 ng·h/mL
CCN(CC)CCCC[C@H](NC(=O)[C@H](CC(C)C)NC(=O)[C@H](C)NC(=O)[C@H](Cc1ccccc1)NC(=O)c1ccc(C(C)(C)C)cc1)C(=O)N[C@@H](CO)C(=O)OC | male Swiss mouse, blood | intravenous, 3 mg/kg | AUC(0-t) | 1890 ng·h/mL
Cc1cc(C)nc(Nc2ncc(C(=O)NCCc3c(C)[nH]c4ccccc34)cn2)c1 | C57BL/6 mouse, plasma | intraperitoneal, 4.4 mg/kg | AUC(0-inf) | 155 ng·h/mL
CN1CCCCC1Cn1cc(C(=O)c2cc([N+](=O)[O-])ccc2I)c2ccccc21 (racemic) | mouse, plasma | oral, 25 mg/kg | AUC | 1230 ng·h/mL
C[C@]12CC[C@H](n3ccnc3)CC1=CC[C@@H]1[C@@H]2CC[C@]2(C)C(n3cnc4ccccc43)=CC[C@@H]12.Cl | male CD-1 mouse, plasma | oral, 10 mg/kg | AUC(0-t) | 22600 ng·h/mL
CCC[C@@](N)(CO)CCc1ccc(OCCCCCC(C)C)cc1 | mouse, plasma | intraperitoneal, 10 mg/kg | AUC(0-t) | 1.06 µM·h
C[C@]12CC[C@H](O)CC1=CC[C@@H]1[C@@H]2CC[C@]2(C)C(n3cnc4ccccc43)=CC[C@@H]12.Cl | mouse, plasma | intravenous, 1 mg/kg | AUC(0-t) | 44.3 ng·h/mL
NCC(=O)Nc1ccc(-n2nc(C(F)(F)F)cc2-c2ccc3c(ccc4ccccc43)c2)cc1 | mouse, plasma | oral, 80 mg/kg, single dose | AUC(0-t) | 41400 ng·h/mL
